# Screening results: PubChem BioAssay, Sanford-Burnham Center for Chemical Genomics
# Sampled rows, rich in hits. Any-hit rate of the full collection: about 4.1%.
# UBC13 polyUb: blocks human UBC13 polyubiquitin chain formation. P61088. TR-FRET. inhibition, % at 20 µM. 330,000 tested, 0.47% active. AID 485273; in the data active means inhibition above about 45%, passing the limit was not always enough
# Target sequence (P61088 whole entry, looked up): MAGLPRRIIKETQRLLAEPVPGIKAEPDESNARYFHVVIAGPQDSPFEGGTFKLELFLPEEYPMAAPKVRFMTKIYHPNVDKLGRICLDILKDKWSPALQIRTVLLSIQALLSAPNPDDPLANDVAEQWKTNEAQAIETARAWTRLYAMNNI
# Apaf1 inhib: inhibitors of human Apaf-1 apoptosome; inhibition, % at 20 µM; 330,000 tested, 0.71% active; reconstituted apoptosome caspase-3 activity, DEVD-Rh110 fluorescence; O14727; AID 489030; active means inhibition of at least 40% at 20 µM;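 further: plate controls were DMSO wells for no effect and DEVD-CHO caspase inhibitor wells for full effect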
#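 Material: reconstituted apoptosome with Apaf-1, cytochrome c, caspase-9, procaspase-3, dATP / Buffer or medium: pH 7.5 Hepes buffer with CHAPS, BSA, DTT / Also added: cytochrome c with DEVD-Rh110 / Schedule: compound with Apaf-1, dATP, procaspase-3 30 min, then 50 min reaction, room temperature / Technique: rhodamine 110 fluorescence at Ex 480/Em 540 nm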
# UPR XBP1 act: adaptive UPR (XBP1) activation; AID 463104; CHO-XBP1 luciferase reporter, IRE1-XBP1 UPR activation, luminescence; percent of tunicamycin response, DMSO as zero; 330,000 tested, 0.33% active; activation, % at 20 µM;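 active means versus positive control, 20 µM dose yields 30% or more activation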;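 further: 100% = tunicamycin at 10 µg/mL and 0% = DMSO only wells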
#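 Test system: CHO-XBP1 luciferase reporter cells | Buffer or medium: Serum-containing F12 medium, 10% FBS | Schedule: 6 h compound exposure at 37 °C, 5% CO2 | Detection: Steady-Glo luciferase glow luminescence, 10 min after reagent addition | Read-out basis: Activation, % of tunicamycin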
# CHOP UPR activ: activators of apoptotic arm of unfolded protein response (CHOP); CHO-CHOP luciferase reporter, UPR activation, luminescence; percent of tunicamycin response over DMSO baseline; activation, % at 10 µM; 330,000 tested, 0.34% active;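 active means at 10 µM dose, activation of 40% or more, normalized to positive control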;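 further: 100% = tunicamycin at 10 µg/mL and 0% = DMSO alone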
#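 System: CHO-CHOP luciferase reporter cell line; amount: 500 cells/well; buffer or medium: F12 medium containing 10% fetal bovine serum; incubation: 6 h compound exposure at 37 °C after overnight seeding; measured by: luciferase luminescence after 10 min with Steady-Glo reagent; evaluation: % reporter activation, DMSO baseline versus tunicamycin full activation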
# Mdm2-MdmX inh: inhibitors of human Mdm2/MdmX interaction; O15151+Q00987; SaOS-2 split-luciferase Mdm2/MdmX complementation, luminescence; inhibition, % at 8 µM; 330,000 tested, 3% active;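 active means inhibition of at least 50% at 8 µM in the primary screen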
# Mdm2 MdmX conf: human Mdm2/MdmX binding inhibition, confirmed; AID 489028; luminescent assay; 10,000 tested, 55% active; shares compounds with Mdm2-MdmX inh; inhibition, % at 8 µM; in the data active means inhibition above about 40%
# FLuc counter: counter-screen for Mdm2/MdmX inhibitors: full-length luciferase; shares compounds with Mdm2-MdmX inh; SaOS-2 full-length luciferase counterscreen, luminescence; inhibition, % at 8 µM; 6,200 tested, 77% active;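 active means mean inhibition at 8 µM reaching about 37%, which flags the compound as non-specific, limit read from the data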;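 further: p53-null SaOS-2 cells with luciferase driven by a doxycycline-inducible promoter; compound on cells about two nights before reading with doxycycline added after day one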
# Starred values were filed as active, the others as inactive; / = no result shown.
SMILES,UBC13 polyUb,Apaf1 inhib,UPR XBP1 act,CHOP UPR activ,Mdm2-MdmX inh,Mdm2 MdmX conf,FLuc counter
O=C(NCc1ccccc1)C1=C[C@H](c2csc3ccccc23)C[C@H](OCc2ccc(CO)cc2)O1,-2,13,-3,0,54*,37,59*
CN(C)Cc1c(C(C)(C)O)[nH]c2ccc(C(F)(F)F)cc12,1,9,0,6,16,/,/
Cc1ccc(-c2nc3cccnc3s2)cc1NC(=O)C1c2ccccc2Oc2ccccc21,1,0,2,5,70*,10,/
COc1ccc(-n2cc(CN[C@H]3CCCCNC3=O)c(-c3cccc(F)c3)n2)cc1,8,-10,3,0,-15,/,/
Cc1ccc(-c2c3c(nc4sc(C(N)=O)c(N)c24)CCC3)cc1,35,23,-4,0,56*,55*,47*
Cc1cc(/C=C(/C#N)c2cccc(F)c2)c(C)n1-c1cccnc1,3,14,4,4,-6,/,/
O=C1CSc2ccc(S(=O)(=O)CCC(=O)NC3CCCCC3)cc2N1,6,0,-1,2,7,/,/
Cc1cc(-c2ccc(C)c(S(=O)(=O)NCc3ccc(Br)cc3)c2)on1,6,21,-4,1,64*,52*,42*
COc1ccccc1NS(=O)(=O)c1cccc(NC(=O)Nc2cccc(Cl)c2)c1,9,0,5,1,55*,49*,46*
COc1ccc(-c2csc(NC(=S)NC(=O)c3ccccc3)n2)cc1Br,-10,-12,0,0,56*,38,85*
COC(=O)Nc1nc(-c2ccccc2)c(C(=O)c2ccc(Cl)cc2)s1,1,8,16,-2,61*,55*,88*
CCN(CC)c1ccc(NC(=O)c2ccc3c(c2)c(C)c(C)n3C)cc1,-20,23,5,2,61*,48*,71*
CNC(=O)c1nc(C)c(C2(C)CC(c3cccc([N+](=O)[O-])c3)=NO2)s1 (configuration not stated),-8,-2,-1,-2,53*,43*,57*
CN(C)CCNC(=O)c1coc(=O)c(Br)c1,14,10,1,1,-16,/,/
CCOC(=O)C1=C(COC(=O)c2ccc(OC)c(OC)c2OC)NC(=O)NC1C (configuration not stated),17,9,-1,2,9,/,/
COc1ccc(C2=NOC(COc3ccc4c(C)cc(=O)oc4c3)C2)c(OC)c1 (configuration not stated),16,19,2,0,56*,56*,60*
CCN1C(=O)[C@H]2[C@@H](c3ccc(-c4ccc(C(C)=O)cc4)cc3)N3CCC[C@@]3(C(=O)OC)[C@H]2C1=O,-3,20,-1,-1,11,/,/
